Test results published in PMC10245936 (bioRxiv, 2023).
Several values for one entry are separate records, joined by “and”; a condition that tells them apart may be missing. Identical values can stand only once.

Assays:
[1] = standard adult NTZ dose, one 500 mg tablet by mouth twice daily; cited from earlier work
[2] = tested on: GI.1-based HuNoV replicon; conditions: Huh7 liver cells; cited from earlier work
[3] = tested on: 3 different GII.4 HuNoV isolates; conditions: fetal ileum-derived 3D HIEs; non-cytotoxic concentration; cited from earlier work
J2 HIE line = experiment: HIE viability, CellTiter-Glo 2.0 Cell Viability Assay; format: cell-based, human; conditions: J2 HIEs, 24 h
GII.4 Sydney [P31] HuNoV = experiment: HuNoV replication; format: cell-based, human norovirus; conditions: for SI: CC50 over EC50, J2 HIE line
Outline: (§1)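 Differentiated monolayers (24 h INTp, then 5 days INTd) received 100 TCID50 (TCID50 per genotype and HIE line by Reed-Muench) with compound in CMGF- plus 500 μM GCDCA for 1–2 h at 37°C. Cells were washed 3 times, then kept in compound-containing INTd with GCDCA for 24 h. Five ascending concentrations; vehicle 1% DMSO or 2% H2O final. Genome equivalents by RT-qPCR against a standard curve. Triplicate wells, duplicate qPCR. Dunnett versus vehicle; EC50/EC90 by nonlinear regression (top fixed at 100); SI = CC50/EC50.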

HuNoV [4] = conditions: HIE monolayers; cited from earlier work
GII.17[P13] HuNoV = experiment: HuNoV replication; format: cell-based, human norovirus
Outline: as §1

HuNoV [5] = conditions: HuNoV-infected, otherwise healthy patients, versus placebo; cited from earlier work
[6] = HIE viability, CellTiter-Glo 2.0 Cell Viability Assay; format: cell-based; conditions: human, J2004 HIE line monolayers
Outline: (§2)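 CellTiter-Glo 2.0 read as directed by the manufacturer on 5-day-differentiated monolayers. Triplicate wells were given vehicle or compound in virus-free incubation medium for 24 h. CC50 from nonlinear regression of percent viability, with the bottom fixed at 0.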

GII.3[P21] HuNoV = experiment: HuNoV replication; format: cell-based, human norovirus
Outline: as §1

J2 HIEs = experiment: Preliminary dose-range cytotoxicity assessment; format: cell-based, human; conditions: for monolayer integrity and propidium iodide staining: 24 h
J4FUT2 HIE line = experiment: HIE viability, CellTiter-Glo 2.0 Cell Viability Assay; format: cell-based, human; conditions: J4FUT2 HIEs, 24 h
GII.4 Sydney [P16] HuNoV = experiment: HuNoV replication; format: cell-based, human norovirus; conditions: for SI: CC50 over EC50; for EC50 / EC90: 100 TCID50, 24 h
Outline: as §1

[7] = HIE viability, CellTiter-Glo 2.0 Cell Viability Assay; format: cell-based; conditions: human, D2004 HIE line monolayers
Outline: as §2

HuNoV [8] = conditions: 31 randomized patients, compared to placebo; ref NCT03395405; cited from earlier work
[9] = HIE viability, CellTiter-Glo 2.0 Cell Viability Assay; format: cell-based; conditions: human, IL2004 HIE line monolayers
Outline: as §2

HuNoV [10] = conditions: chronically infected HuNoV patients; cited from earlier work
GI.1[P1] HuNoV = experiment: HuNoV replication; format: cell-based, human norovirus; conditions: for EC90: 100 TCID50
Outline: as §1

GII.4 Sydney [P31] virus = conditions: adult jejunal HIE line plated as monolayers; cited from earlier work
5 HuNoV strains = experiment: Antiviral pipeline, summary over all HuNoV strains and HIE lines tested; format: cell-based; conditions: Norovirus, in Homo sapiens
Outline: as §1

[11] = tested on: adult jejunal HIE line (J2) monolayers; conditions: cited from earlier work
[12] = Norovirus, in Homo sapiens, 24 h
[13] = Norovirus, in Homo sapiens, 24 h, read-out: inhibition of replication
[14] = CC50 over EC50, J4FUT2 HIE line
[15] = J4FUT2 HIEs, at 40 and 80 μM, 24 h
[16] = Norovirus, in Homo sapiens, D2004 (duodenal) HIE line
[17] = Norovirus, in Homo sapiens, IL2004 (ileal) HIE line
[18] = Norovirus, in Homo sapiens, J2 HIE line
[19] = Norovirus, in Homo sapiens, J2004 (jejunal) HIE line

SMILES: O=C(Nc1ncc([N+](=O)[O-])s1)c1ccccc1O [tizoxanide]
- maximal concentrations of tizoxanide [1]: approximately 10 µg/mL and ~ 38 µM
- replication of the replicon [2]: inhibited replication
- replication of HuNoV isolates [3]: reduced replication

SMILES: C[C@@]1(O)[C@H](O)[C@@H](CO)O[C@H]1n1ccc(N)nc1=O [2’CMC, 2’-C-methylcytidine]
- cytotoxicity (luciferase-based viability assay) (J2 HIE line; any concentration tested (up to 316 μM)): not cytotoxic
- SI (GII.4 Sydney [P31] HuNoV): > 31.6
- reduction of replication (GII.4 Sydney [P31] HuNoV; J2 HIEs, between 3 – 316 μM, 24 h): 0.12 – 2.65 log10
- EC50 (GII.4 Sydney [P31] HuNoV; [12]): 10 µM
- EC90 (GII.4 Sydney [P31] HuNoV; [12]): 54 µM
- inhibition at 316 µM (GII.4 Sydney [P31] HuNoV; [13]): 23.5 to 100%
- HuNoV replication (HuNoV [4]): inhibit HuNoV replication

SMILES: CC(=O)Oc1ccccc1C(=O)Nc1ncc([N+](=O)[O-])s1 [NTZ, nitazoxanide]
- SI (GII.17[P13] HuNoV; [14]): 1.9
- reduction in replication (GII.17[P13] HuNoV; J4FUT2 HIEs, 80 μM, 24 h): 1.5 log10
- EC50 (GII.17[P13] HuNoV; [12]): 33.4 µM
- EC90 (GII.17[P13] HuNoV; [12]): > 80 µM
- symptom resolution (HuNoV [5]): symptom resolution significantly faster
- CC50 at 24 h [6]: 63.1 µM
- replication of the replicon [2]: inhibited replication
- SI (GII.3[P21] HuNoV; [14]): 4.5
- average percent inhibition (GII.3[P21] HuNoV; [15]): 79.6 – 98.8%
- EC50 (GII.3[P21] HuNoV; [12]): 14.4 µM
- EC90 (GII.3[P21] HuNoV; [12]): > 80 µM
- inhibition at 20 µM (GII.3[P21] HuNoV; Norovirus, in Homo sapiens, 24 h, read-out: average percent inhibition): 39.7 to 55.2%
- monolayer integrity and propidium iodide staining (J2 HIEs; 32 μM): monolayers were intact and had few dead or damaged cells
- monolayer integrity and propidium iodide staining (J2 HIEs; 100 μM and above): disassociation of the monolayer
- cytotoxicity, CellTiter-Glo 2.0 (J2 HIEs; highest concentrations (≥100 μM) of range 3 to 316 μM): high cytotoxicity and detachment of the monolayer
- cell viability (J4FUT2 HIE line; 80 μM, in tandem with GII.17 assay): significantly reduced cell viability
- cytotoxicity (J4FUT2 HIE line; 40 and 80 μM, in tandem with GII.3 assay): cytotoxic
- average viability (J4FUT2 HIE line; in tandem with GI.1 assay): steady up to 40 μM but significantly reduced at 80 μM
- inhibition of replication (significance) (GII.4 Sydney [P16] HuNoV; 40 μM, duodenal D2004 HIEs): significantly inhibitory
- inhibition of replication (significance) (GII.4 Sydney [P16] HuNoV; 80 μM, across J2, D2004, J2004, IL2004 HIE lines): significantly inhibitory
- SI (GII.4 Sydney [P16] HuNoV; D2004 HIE line): 1.2
- SI (GII.4 Sydney [P16] HuNoV; IL2004 HIE line): 1.4
- SI (GII.4 Sydney [P16] HuNoV; J2 HIE line): 4.0
- SI (GII.4 Sydney [P16] HuNoV; J2004 HIE line): 1.2
- EC50 (GII.4 Sydney [P16] HuNoV; J2 HIE line): 12.9 µM
- EC50 (GII.4 Sydney [P16] HuNoV; [16]): 42.8 µM
- EC90 (GII.4 Sydney [P16] HuNoV; [16]): > 80 µM
- EC50 (GII.4 Sydney [P16] HuNoV; [17]): 40 µM
- EC90 (GII.4 Sydney [P16] HuNoV; [17]): 46 µM
- EC50 (GII.4 Sydney [P16] HuNoV; [18]): 12 µM
- EC90 (GII.4 Sydney [P16] HuNoV; [18]): > 80 µM
- EC50 (GII.4 Sydney [P16] HuNoV; [19]): 53.9 µM
- EC90 (GII.4 Sydney [P16] HuNoV; [19]): > 80 µM
- SIs (GII.4 Sydney [P16] HuNoV; span over duodenal, jejunal, and ileal lines derived from the same donor): 1.2 – 1.4
- viability (J2 HIE line; 80 μM): reduction in viability
- CC50 at 24 h [7]: 50.9 µM
- clinical resolution of symptoms (HuNoV [8]): did not improve clinical resolution of symptoms
- fecal viral load (HuNoV [8]): no effect
- replication of HuNoV isolates [3]: reduced replication
- SI (GII.4 Sydney [P31] HuNoV): 1.9
- reduction in replication (GII.4 Sydney [P31] HuNoV; J2 HIEs, 40 μM, 24 h): 0.67 log10
- reduction in replication (GII.4 Sydney [P31] HuNoV; J2 HIEs, 80 μM, 24 h): 2.31 log10
- EC50 (GII.4 Sydney [P31] HuNoV; [12]): 37.1 µM
- EC90 (GII.4 Sydney [P31] HuNoV; [12]): 43 µM
- inhibition at 40 µM (GII.4 Sydney [P31] HuNoV; [13]): 76.7%
- inhibition at 80 µM (GII.4 Sydney [P31] HuNoV; [13]): 99.5%
- CC50 at 24 h [9]: 57 µM
- clinical outcome versus other or no treatments (HuNoV [10]): no differences were reported
- SI (GI.1[P1] HuNoV; [14]): 2.7
- EC90 (GI.1[P1] HuNoV; J4FUT2 HIE line, 24 h): 76 µM
- inhibition in replication (GI.1[P1] HuNoV; [15]): 72.3 – 98.2%
- reduction of genome equivalents (GI.1[P1] HuNoV; [15]): 0.6 – 1.8 log10
- EC50 (GI.1[P1] HuNoV; [12]): 27.4 µM
- EC90 (GI.1[P1] HuNoV; Norovirus, in Homo sapiens, 24 h, J4FUT2 HIE line): 76.3 µM
- inhibitory activity on replication (GII.4 Sydney [P31] virus): no inhibitory activity
- EC50 (5 HuNoV strains): ≥ 10 µM
- highest dose tested that kept the cell monolayers intact ([11]; J2 HIE monolayers): 10 µM
- HIE monolayer integrity ([11]; concentrations below 10 µM): intact
